Compound activity (PubChem)
NadD inh: NadD (S. aureus) enzyme inhibition | inhibition, % at 20 µM | 360,000 compounds, 0.78% hits | purified NadD enzyme, colorimetric absorbance read-out; in the data active = inhibition above about 26%
rCAG binder: molecules binding r(CAG) RNA repeats; r(CAG) RNA repeat, TO-PRO-1 dye displacement fluorescence; inhibition, % at 3 µM; 370,000 compounds, 1.3% hits; AID 651821;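 active = inhibition above the plate cutoff, the mean of all test compounds on that plate plus 3 SD, cut at about 35% in these data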;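 note: higher means more dye released from RNA so lower well fluorescence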
LMPTP inh: LMPTP (human) inhibition | P24666 | recombinant LMPTP-A, OMFP fluorogenic substrate, fluorescence intensity | inhibition, % at 20 µM | 360,000 compounds, 0.22% hits;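 active = compounds that cut the enzyme signal by at least half of the control window in the single-dose screen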
Target sequence (P24666 whole entry, looked up): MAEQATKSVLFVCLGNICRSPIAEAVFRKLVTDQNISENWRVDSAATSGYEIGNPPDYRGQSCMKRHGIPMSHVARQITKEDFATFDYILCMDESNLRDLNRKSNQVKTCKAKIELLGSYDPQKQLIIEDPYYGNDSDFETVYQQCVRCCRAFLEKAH
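Assay system: LMPTP-A enzyme. Input: 0.625 nM LMPTP-A final. Probe or stimulus: 400 µM OMFP. Compound dosing: single 20 µM dose. Schedule: 50 min dark incubation at room temperature. Detection: fluorescence intensity of OMFP turnover product. Read-out: percent inhibition versus substrate-only and uninhibited controls. Benchmarks: no-enzyme low control, uninhibited high control.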
STEP block: STEP (human) phosphatase inhibition; P54829; recombinant STEP, OMFP fluorogenic substrate, fluorescence; inhibition, % at 20 µM; 360,000 compounds, 0.25% hits; AID 588621;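 active = inhibition at 20 µM, scaled per plate between control wells, above about 37%, limit read from the data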
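Test system: STEP tyrosine phosphatase / Reagent: OMFP at 25 µM / Doses: 20 µM, 1% DMSO / Read-out: percent inhibition scaled to no-enzyme and uninhibited-enzyme controls, plate-pattern corrected / Detection: FITC-channel fluorescence of OMFP product / Medium: Bis-Tris buffer pH 6.0, 2.5 mM DTT, 0.005% Tween 20 / Schedule: 20 min at room temperature, dark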
Scp1 inh: blocks human Scp-1 phosphatase activity. Q9GZU7. Recombinant Scp1, phosphopeptide, malachite green phosphate absorbance. inhibition, % at 20 µM. 340,000 compounds, 0.88% hits. AID 493091;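 active = inhibition above about 50% at 20 µM, limit read from the data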
Target sequence (Q9GZU7 76-261 limits assumed): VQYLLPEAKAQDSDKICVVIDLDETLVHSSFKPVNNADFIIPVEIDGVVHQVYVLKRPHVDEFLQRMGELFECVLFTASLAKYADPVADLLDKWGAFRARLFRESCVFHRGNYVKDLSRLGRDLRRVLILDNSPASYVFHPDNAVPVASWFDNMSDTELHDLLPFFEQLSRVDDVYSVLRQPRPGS
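Material: truncated SCP-1 phosphatase (76-261aa) / Buffer or medium: 50 mM Tris acetate pH 5.5, 0.005% Tween-20, 10 mM MgCl2 / Compound dosing: one concentration, 20 µM, with 1.0% DMSO / Incubation: 45 min room-temperature reaction, 5 min colour, 30 min stabiliser / Detection: colorimetric free-phosphate detection, absorbance 630 nm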
rCAG binder conf: r(CAG) RNA repeat binding, confirmation. shares compounds with rCAG binder. TO-PRO-1 dye displacement fluorescence. inhibition, % at 3 µM. 4,300 compounds, 70% hits. AID 652065;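 active = inhibition above a per-plate cutoff, the mean inhibition of sample wells plus 3 SD, cut at about 35% in these data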;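 note: loss of TO-PRO-1 fluorescence as compound displaces dye from 1x1 AA loop RNA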
dCAG dye counter: disrupts DNA CAG TO-PRO-1 complex, flagging rCAG hits | shares compounds with rCAG binder | d(CAG) DNA oligo TO-PRO-1 dye displacement, fluorescence | inhibition, % at 3 µM | 4,300 compounds, 94% hits | AID 652068;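 active = inhibition above its plate's cutoff, the mean test-well inhibition plus 3 SD, cut at about 4.8% in these data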;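 note: hits displace the dye from DNA and so lower well fluorescence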
dCAG dye DR: DNA CAG dye complex inhibition, dose response counter-screen; shares compounds with rCAG binder; DNA CAG/GTC duplex TO-PRO-1 dye displacement fluorescence; IC50, µM; 250 compounds, 20% hits; in the data active = IC50 below about 10 µM
Each line names hits and unclear results; the compound was inactive in the other large screens (follow-up assays come after a bar, where shown). Sampled rows, rich in hits. Any-hit rate of the full collection: about 2.6%.

COc1ccc(CN(CCN2CCOCC2)C(=O)c2ccccc2C)cc1OC	none (no result: NadD inh, LMPTP inh, STEP block, Scp1 inh)
CCc1ccc(NC(=S)N(Cc2cccc(Br)c2)CC2CCC(C(=O)O)CC2)cc1 (centres undefined)	rCAG binder 42 | rCAG binder conf 53 | dCAG dye counter 18
CCOC(=O)c1c(CC(C)C)csc1NC(=O)c1ccccc1C(=O)O	rCAG binder 47 | rCAG binder conf 45 | dCAG dye counter 12
Cc1cccc(C)c1-n1nnnc1C1(C)Cn2nccc2C(=O)N1Cc1ccc(F)cc1 (centres undefined)	none (no result: NadD inh, LMPTP inh, STEP block, Scp1 inh)
C1CCCCCC2(CCCCC1)OCC(CN1CCOCC1)O2 (centres undefined)	none
O=[N+]([O-])c1ccc(Cn2ccc3ccc(-c4ccc5ccn(Cc6ccccc6)c5c4)cc32)cc1	none (no result: NadD inh, LMPTP inh, STEP block, Scp1 inh)
COc1cccc(C(=O)Nc2nnc(S(=O)(=O)N(C)Cc3ccccc3)s2)c1	none
Cc1ccc(C2(C)NC(=O)N(CC(=O)Nc3ccc(S(=O)(=O)Nc4nccs4)cc3)C2=O)cc1 (centres undefined)	rCAG binder 51 | rCAG binder conf inactive | dCAG dye counter 12
COc1cc(NC(=O)CSc2ncnc3sc4c(c23)CCCC4)c(C(=O)O)cc1OC	rCAG binder 67, STEP block 96 | rCAG binder conf 53 | dCAG dye counter 17
COc1ccc(C(=O)Nc2ccccc2C(=O)Nc2ccccc2C(=O)O)cc1	rCAG binder 78 | rCAG binder conf 77 | dCAG dye counter 40
O=C(N[C@@H]1C/C=C\C[C@@H](CC(=O)N(CCO)Cc2ccccc2)C(=O)N[C@@H](c2ccccc2)COC1=O)OCC1c2ccccc2-c2ccccc21	none
Cc1ccc(S(=O)(=O)Nc2c(C(=O)O)[nH]c3ccccc23)c(C)c1	rCAG binder 57.7 | rCAG binder conf inactive | dCAG dye counter 7.3
COc1ccc(OC)c(NC(=O)c2c(NC(=O)CCC(=O)O)sc3c2CCCCC3)c1	rCAG binder 41 | rCAG binder conf 49 | dCAG dye counter 17
Cc1ccccc1NC(=O)COc1ccccc1C	none
Cc1ccc(S(=O)(=O)N2CCOCC2)cc1C(=O)Nc1ccc(S(=O)(=O)Nc2nccs2)cc1	rCAG binder 39 | rCAG binder conf inactive | dCAG dye counter 12
Cc1ccc(C(=O)N2CCC(Oc3cccnc3)CC2)cc1	none (no result: NadD inh, LMPTP inh, STEP block, Scp1 inh)
CNS(=O)(=O)c1cccc(C(=O)OC2CCOC2=O)c1 (centres undefined)	none
CN(C)c1ccc(O)c2c1CC1CC3[C@@H](N(C)C)C(=O)C(C(N)=O)=C(O)[C@]3(O)C(=O)C1=C2O (some centres undefined)	rCAG binder 64 | rCAG binder conf 46 | dCAG dye counter 18
COc1ccccc1NC(=O)C(=O)NNS(=O)(=O)c1ccc2ccccc2c1	rCAG binder 38 | rCAG binder conf inactive | dCAG dye counter 6.1
COc1ccc(C2=NN(c3ccc(C(=O)O)cc3)C(c3ccc(OC)c(OC)c3)C2)cc1 (centres undefined)	rCAG binder 39.2 | rCAG binder conf 49.3 | dCAG dye counter 14.2
COc1ccccc1OCC(=O)Nc1ccc(C(=O)Nc2ccccc2C(=O)O)cc1	rCAG binder 58.1 (no result: Scp1 inh) | rCAG binder conf 64.7 | dCAG dye counter 22.8
O=C(CSc1nnc(-c2ccncc2)n1-c1ccc(Cl)cc1)c1ccc(Cl)c(Cl)c1	none (no result: NadD inh, LMPTP inh, STEP block, Scp1 inh)
COc1ccc(C(=NNc2ccccc2C(=O)O)c2ccc(OC)cc2)cc1	rCAG binder 83 | rCAG binder conf 66 | dCAG dye counter 26
C#CCOCCOCCOCCNc1nc(N2CCN(C(=O)CCCCCCCCCCNC(=O)[C@H](CCCCN)n3cc(C)nn3)CC2)nc(N2CCN(C(=O)CCCCCCCCCCNC(=O)[C@H](CCCN=C(N)N)n3cc(C[C@@H](C)CC)nn3)CC2)n1	none (no result: NadD inh, rCAG binder, LMPTP inh, STEP block)
Cc1ccc2nc(SCC(=O)Nc3ccc(C)c(Cl)c3)nc(=O)n2c1	none
CCOC(=O)c1c(CC(C)C)csc1NC(C)=O	none
CCNC(=O)N(C)[C@H]1C[C@H]2c3[nH]c4cccc(-c5cccc(F)c5)c4c3CCN2C(=O)[C@H]1[C@H](C)O	none (no result: NadD inh, LMPTP inh, STEP block, Scp1 inh)
COc1ccc(S(=O)(=O)Nc2cccc(F)c2)cc1C	none
O=C(CSCc1ccc(Cl)cc1)Nc1cccc(C(=O)Nc2ccccc2C(=O)O)c1	rCAG binder 75.6 | rCAG binder conf 82.6 | dCAG dye counter 43.3
Cc1cccc(NC(=S)N/N=C/c2ccc([N+](=O)[O-])s2)c1	rCAG binder 36 | rCAG binder conf inactive | dCAG dye counter 11
Cc1ccc(NC(=O)C(C)OC(=O)c2ccc(NS(=O)(=O)c3ccc(F)c(F)c3)cc2)cc1 (centres undefined)	rCAG binder 58 | rCAG binder conf 67 | dCAG dye counter 20
CCc1cc(=O)oc2cc(C)cc(OCC(=O)NC(Cc3ccc(Cl)cc3)C(=O)O)c12 (centres undefined)	none
Cc1ccc([C@@H]2CC=C(C(=O)O)[C@H](c3ccc(Cl)cc3)N2S(=O)(=O)c2ccc(C)cc2)cc1	rCAG binder 84 | rCAG binder conf 78 | dCAG dye counter 45
O=C1N/C(=N\S(=O)(=O)c2ccccc2)S/C1=C\c1cc([N+](=O)[O-])ccc1O	rCAG binder 67 | rCAG binder conf 52 | dCAG dye counter 12 | dCAG dye DR inactive
O=C(NCc1ccc(F)c(F)c1)C1CCC(CNS(=O)(=O)c2cccc3cccnc23)CC1 (centres undefined)	none (no result: NadD inh, LMPTP inh, STEP block, Scp1 inh)
O=C(CSc1nc2cc(C(=O)O)ccc2c(=O)n1-c1ccc(F)cc1)Nc1ccc(F)c(F)c1F	rCAG binder 39 | rCAG binder conf inactive | dCAG dye counter inactive
O=C1CCCN1CCCNC(=S)Nc1ccc(Cl)cc1Cl	none
COc1cccc([C@@H]2CC=C(C(=O)O)[C@H](c3cccc(Cl)c3)N2S(=O)(=O)c2ccc(C)cc2)c1	rCAG binder 62 | rCAG binder conf 63 | dCAG dye counter 26
CCOc1ccc(NC(=O)CSc2nc3ccsc3c(=O)n2CCC(=O)O)cc1	none
O=C(Nc1ccc(F)cc1)Nc1c(-c2ccc(C(F)(F)F)cc2)nc2ncccn12	none (no result: NadD inh, LMPTP inh, STEP block, Scp1 inh)
O=C(N/N=C/c1cc(Cl)c(O)c(Cl)c1)c1cc2c(ccc3ccccc32)o1	rCAG binder 86 | rCAG binder conf 78 | dCAG dye counter 40
COc1cc(/C=C2\CC/C(=C\c3cc(OC)c(OC)c(OC)c3)C2=O)cc(OC)c1OC	none
Cc1cc(NS(=O)(=O)c2ccc(NC(=O)Nc3cccc(C(F)(F)F)c3)cc2)no1	rCAG binder 50 | rCAG binder conf 53 | dCAG dye counter 20
CCn1c(SCC(=O)N/N=C/C=C\c2ccco2)nc2ccccc21	none
